The values that follow come from ChEMBL document CHEMBL1156179 (J Med Chem, 2010).

Bounds are passed on as bounds.

Assay [1] concerns the target Adenosine receptor A2a (Homo sapiens, UniProt P29274). The experiment in a line: Displacement of [3H]NECA from human cloned adenosine A2a receptor expressed in CHO cells. It is filed as cell-based. Summed up: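 hA2A-CHO membranes, prepared by two-step centrifugation, were incubated with 30 nM [3H]NECA, 50 μg protein and graded compound under the A1 binding conditions. Nonspecific binding with 100 μM R-PIA.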

The target in assay [2] is T1, Adenosine receptor A2b (Homo sapiens, UniProt P29275).
T1 sequence (P29275 whole entry): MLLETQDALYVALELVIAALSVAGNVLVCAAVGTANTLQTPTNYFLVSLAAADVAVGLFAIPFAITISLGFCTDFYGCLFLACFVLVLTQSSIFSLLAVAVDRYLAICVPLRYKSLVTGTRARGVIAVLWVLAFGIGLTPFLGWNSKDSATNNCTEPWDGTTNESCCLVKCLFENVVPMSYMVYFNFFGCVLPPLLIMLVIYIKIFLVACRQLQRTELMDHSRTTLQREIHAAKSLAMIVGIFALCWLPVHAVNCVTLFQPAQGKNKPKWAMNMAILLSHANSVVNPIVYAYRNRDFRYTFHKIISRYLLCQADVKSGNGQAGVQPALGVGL
The experiment in a line: Antagonist activity at human cloned adenosine A2b receptor expressed in CHO cells assessed as inhibition of NECA-stimulated cAMP accumulation. It counts as functional, cell-based. Summed up:
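Membranes from CHO cells with hA2B receptor, prepared by a single 30 min spin at 54000g and resuspended in 50 mM Tris/HCl pH 7.4, used fresh. Antagonist inhibition of NECA-stimulated adenylyl cyclase gave IC50 by Hill fit; Ki from Cheng–Prusoff.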
On the technique in general: Changes in cAMP serve as a functional read-out for many G protein-coupled receptors.

For assay [3], the species on record is Homo sapiens. The experiment in a line: Selectivity ratio of Ki for human adenosine A2A receptor to Ki for human adenosine A3.
Assay [4] concerns the target Adenosine receptors; A1 & A3 (Homo sapiens) (UniProt P30542+P0DMS8). As to the kind of experiment: Selectivity ratio of Ki for human adenosine A1 receptor to Ki for human adenosine A3.
In assay [5] the target is T2, Adenosine receptor A3 (Homo sapiens, UniProt P0DMS8).
T2 sequence (P0DMS8 whole entry): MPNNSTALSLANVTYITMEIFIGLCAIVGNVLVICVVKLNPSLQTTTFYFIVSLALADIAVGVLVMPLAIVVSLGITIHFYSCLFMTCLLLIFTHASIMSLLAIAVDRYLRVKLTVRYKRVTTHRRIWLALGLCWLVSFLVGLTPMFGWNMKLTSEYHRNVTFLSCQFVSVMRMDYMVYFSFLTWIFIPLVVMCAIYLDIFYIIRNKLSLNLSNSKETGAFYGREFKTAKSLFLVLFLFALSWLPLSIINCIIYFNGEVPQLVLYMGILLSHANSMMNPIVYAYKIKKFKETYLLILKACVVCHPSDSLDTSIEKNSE
The experiment in a line: Displacement of [3H]NECA from human cloned adenosine A3 receptor expressed in CHO cells. It counts as cell-based.

The target of assay [6] is T3, Adenosine receptor A1 (Homo sapiens, UniProt P30542).
T3 sequence (P30542 whole entry): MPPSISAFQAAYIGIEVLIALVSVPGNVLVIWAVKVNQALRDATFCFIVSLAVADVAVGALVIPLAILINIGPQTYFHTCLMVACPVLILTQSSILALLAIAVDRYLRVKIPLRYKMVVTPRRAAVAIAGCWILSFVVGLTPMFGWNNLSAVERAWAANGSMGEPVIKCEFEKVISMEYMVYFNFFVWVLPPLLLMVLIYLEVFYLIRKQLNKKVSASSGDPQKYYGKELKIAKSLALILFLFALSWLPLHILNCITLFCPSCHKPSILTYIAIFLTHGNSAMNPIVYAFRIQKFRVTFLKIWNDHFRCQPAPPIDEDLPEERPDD
The experiment in a line: Displacement of [3H]CCPA from human cloned adenosine A1 receptor expressed in CHO cells. It counts as cell-based. An outline of the steps: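 CHO membranes with hA1 receptor, from 1000g 4 min spin then 100000g 30 min. Incubated 3 h at 25 °C with 1 nM [3H]CCPA, 0.2 U/mL adenosine deaminase, 20 μg protein in 50 mM Tris/HCl pH 7.4 and graded compound. Nonspecific binding with 1 mM theophylline.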
In general terms: Displacement assays read how much labelled ligand stays bound in the presence of the test substance.

Adenosine receptor A2a, sequence (P29274 whole entry): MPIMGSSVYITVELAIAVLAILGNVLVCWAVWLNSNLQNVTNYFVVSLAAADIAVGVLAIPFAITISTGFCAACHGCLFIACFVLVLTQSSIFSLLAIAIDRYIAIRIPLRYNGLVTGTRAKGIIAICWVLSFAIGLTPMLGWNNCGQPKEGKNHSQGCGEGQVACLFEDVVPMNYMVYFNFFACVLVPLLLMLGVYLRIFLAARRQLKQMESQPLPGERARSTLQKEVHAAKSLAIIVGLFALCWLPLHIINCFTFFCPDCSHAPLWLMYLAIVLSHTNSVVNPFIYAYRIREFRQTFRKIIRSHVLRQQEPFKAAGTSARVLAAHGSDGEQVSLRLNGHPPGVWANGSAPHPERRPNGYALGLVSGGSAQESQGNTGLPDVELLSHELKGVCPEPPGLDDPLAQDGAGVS

For the compound `Cn1cc2c(nc(NC(=O)Cc3ccccc3)n3nc(-c4ccc([N+](=O)[O-])cc4)nc23)n1`, the Ki in assay [1] is 23900 nM; in assay [2], over 10000 nM; in assay [5], 0.624 nM; in assay [6], 23200 nM. Further, the Ratio Ki in assay [3] came out at 38300; in assay [4], 37200.
`O=C(Nc1nc2nn(CCc3ccccc3)cc2c2nc(-c3ccccc3)nn12)c1ccccc1`: the Ki in assay [1] is 963 nM; in assay [2], over 10000 nM; in assay [5] it was 23.9 nM; in assay [6], 313 nM. The Ratio Ki in assay [3] amounted to 40.3; in assay [4], 13.1.
Turning to `Cn1cc2c(nc(NC(=O)c3ccccc3)n3nc(-c4ccc(F)cc4)nc23)n1`, the Ki in assay [1] is over 100000 nM; in assay [2], over 10000 nM; in assay [5] it was 3.43 nM; in assay [6], 2530 nM. The Ratio Ki was over 29200 in assay [3] and 738 in assay [4].
For the compound `Cn1cc2c(nc(NC(=O)Cc3ccccc3)n3nc(-c4ccccc4)nc23)n1`, the Ki in assay [1] was 778 nM; in assay [2], over 10000 nM; in assay [5] it was 0.108 nM; in assay [6] it was 562 nM. Also, the Ratio Ki is 7200 in assay [3] and 5200 in assay [4].
For the compound `Cn1cc2c(nc(NC(=O)Cc3ccccc3)n3nc(-c4ccc(F)cc4)nc23)n1`, the Ki in assay [1] is 2540 nM; in assay [2] it was over 10000 nM; in assay [5], 0.201 nM; in assay [6], 2290 nM. The Ratio Ki in assay [3] is 12600; in assay [4], 11400.
As for `Cn1cc2c(nc(N)n3nc(-c4ccccc4)nc23)n1`, the Ki in assay [1] is 121 nM; in assay [2], over 10000 nM; in assay [5] it was 75 nM; in assay [6], 339 nM. Moreover, the Ratio Ki in assay [3] was found to be 1.61; in assay [4] it was 4.52.
On to `COc1ccc(-c2nc3c4cn(C)nc4nc(NC(=O)Cc4ccccc4)n3n2)cc1`, for which the Ki is over 100000 nM in assay [1], over 10000 nM in assay [2], 0.241 nM in assay [5] and over 30000 nM in assay [6]. Further, the Ratio Ki in assay [3] is over 415000; in assay [4], over 124000.
For the compound `COc1ccc(-c2nc3c4cn(CCc5ccccc5)nc4nc(N)n3n2)cc1`, the Ki in assay [1] is 1400 nM; in assay [2], over 10000 nM; in assay [5] it was 25 nM; in assay [6], 289 nM. The Ratio Ki was 56 in assay [3] and 11.6 in assay [4].
For the compound `Nc1nc2nn(CCc3ccccc3)cc2c2nc(-c3ccc(Cl)cc3)nn12`, the Ki in assay [1] is 2180 nM; in assay [2], over 10000 nM; in assay [5], 79.7 nM; in assay [6] it was 204 nM. The values for the Ratio Ki in assay [3] and in assay [4] were 27.4 and 2.56, respectively.
Consider `Cn1cc2c(nc(NC(=O)Cc3ccccc3)n3nc(-c4ccc(Br)cc4)nc23)n1`, for which the Ki in assay [1] is over 100000 nM; in assay [2], over 10000 nM; in assay [5], 0.345 nM; in assay [6] it was 24400 nM. Besides, the results for the Ratio Ki in assay [3] and in assay [4] were over 290000 and 70700, respectively.
Regarding `CCn1ncc2c1nc(N)n1nc(-c3ccc(Cl)cc3)nc21`, the Ki was 83.8 nM in assay [1], over 10000 nM in assay [2], 565 nM in assay [5] and 121 nM in assay [6]. Besides, the Ratio Ki was determined as 0.15 in assay [3] and 0.21 in assay [4].
In the case of `CCn1cc2c(nc(N)n3nc(-c4ccc(Cl)cc4)nc23)n1`, the Ki in assay [1] was 843 nM; in assay [2] it was over 10000 nM; in assay [5], 68.7 nM; in assay [6], 1570 nM. For the same compound, the Ratio Ki worked out at 12.3 in assay [3] and 22.9 in assay [4].
Consider `Cn1cc2c(nc(NC(=O)c3ccccc3)n3nc(-c4ccc(Br)cc4)nc23)n1`, for which the Ki is over 100000 nM in assay [1], over 10000 nM in assay [2], 5.24 nM in assay [5] and over 30000 nM in assay [6]. Further, the Ratio Ki was over 19100 in assay [3] and over 5730 in assay [4].
Take `COc1ccc(-c2nc3c4cn(C)nc4nc(NC(=O)c4ccccc4)n3n2)cc1`: the Ki in assay [1] is over 100000 nM; in assay [2], over 10000 nM; in assay [5], 2.1 nM; in assay [6], over 30000 nM. Moreover, the Ratio Ki is over 47600 in assay [3] and over 14300 in assay [4].
As to `Cn1cc2c(nc(N)n3nc(-c4ccc(Cl)cc4)nc23)n1`, the Ki is 2020 nM in assay [1], over 10000 nM in assay [2], 72.4 nM in assay [5] and 4860 nM in assay [6]. In addition, the results for the Ratio Ki in assay [3] and in assay [4] were 27.9 and 67.1, respectively.
With `Cn1cc2c(nc(NC(=O)c3ccccc3)n3nc(-c4ccc([N+](=O)[O-])cc4)nc23)n1`, the Ki in assay [1] was over 100000 nM; in assay [2], over 10000 nM; in assay [5], 56.4 nM; in assay [6], over 30000 nM. Moreover, the figures for the Ratio Ki in assay [3] and in assay [4] were over 1770 and over 532, respectively.
Regarding `COc1ccc(-c2nc3c4cn(C)nc4nc(N(C(=O)c4ccccc4)C(=O)c4ccccc4)n3n2)cc1`, the Ki is over 10000 nM in assay [1], over 10000 nM in assay [2], 6.88 nM in assay [5] and over 10000 nM in assay [6]. For the same compound, the Ratio Ki in assay [3] and in assay [4] was over 1450 in each case.
With `Cn1cc2c(nc(NC(=O)Cc3ccccc3)n3nc(-c4ccco4)nc23)n1`, the Ratio Ki is 522 in assay [3] and 867 in assay [4].
On to `Cn1cc2c(nc(N(C(=O)c3ccccc3)C(=O)c3ccccc3)n3nc(-c4ccc(Cl)cc4)nc23)n1`, for which the Ki in assay [1] was over 10000 nM; in assay [2] it was over 10000 nM; in assay [5], 6.94 nM; in assay [6], over 10000 nM. The Ratio Ki in assay [3] and in assay [4] was over 1440 in each case.
As for `Cn1cc2c(nc(NC(=O)c3ccccc3)n3nc(-c4ccc(Cl)cc4)nc23)n1`, the Ki in assay [1] is over 100000 nM; in assay [2], over 10000 nM; in assay [5], 2.82 nM; in assay [6], over 30000 nM. Further, the Ratio Ki in assay [3] was over 35500; in assay [4] it was over 10600.
Regarding `Cn1cc2c(nc(N)n3nc(-c4ccco4)nc23)n1`, the Ratio Ki in assay [3] is 0.009; in assay [4], 0.33.
Regarding `O=C(Nc1nc2nn(CCc3ccccc3)cc2c2nc(-c3ccc(Br)cc3)nn12)c1ccccc1`, the Ki was over 100000 nM in assay [1], over 10000 nM in assay [2], 153 nM in assay [5] and 270 nM in assay [6]. For the same compound, the Ratio Ki was over 654 in assay [3] and 1.76 in assay [4].
Regarding `Cn1cc2c(nc(N)n3nc(-c4ccc(Br)cc4)nc23)n1`, the Ki in assay [1] was 1500 nM; in assay [2], over 10000 nM; in assay [5], 38.6 nM; in assay [6], 2890 nM. Moreover, the Ratio Ki was 38.9 in assay [3] and 74.9 in assay [4].
For `COc1ccc(-c2nc3c4cn(C)nc4nc(N)n3n2)cc1`, the Ki is 1190 nM in assay [1], over 10000 nM in assay [2], 16.7 nM in assay [5] and 9730 nM in assay [6]. For the same compound, the Ratio Ki in assay [3] stood at 71.3; in assay [4] it was 583.
Regarding `Nc1nc2nn(CCc3ccccc3)cc2c2nc(-c3ccc(F)cc3)nn12`, the Ki was 127 nM in assay [1], over 10000 nM in assay [2], 50.6 nM in assay [5] and 39.1 nM in assay [6]. In addition, the Ratio Ki in assay [3] was determined as 2.51; in assay [4], 0.773.
Consider `Nc1nc2nn(CCc3ccccc3)cc2c2nc(-c3ccccc3)nn12`, for which the Ki in assay [1] is 196 nM; in assay [2] it was over 10000 nM; in assay [5] it was 76.7 nM; in assay [6], 74.8 nM. Also, the Ratio Ki in assay [3] amounted to 2.56; in assay [4] it was 0.975.

By Ki is commonly meant the equilibrium dissociation constant of an inhibitor or competing ligand from its target.
